Results taken from ChEMBL document CHEMBL2384965, “ABSOLUTE CONFIGURATION AND BIOLOGICAL PROPERTIES OF ENANTIOMERS OF CFTR INHIBITOR BPO-27” (ACS Med Chem Lett, 2013).
Values belong to the compound of their own block, whether it stands above or below them. Activity calls are given as the source filed them. No cut-off for these calls is given here.

Legend:
Serum [1] = assay: Metabolic stability in mouse serum at 5 mg after 4 hrs by hydrogen-deuterium exchange assay; format: ADME, cell-free
[2] = molecular target: T1, Cystic fibrosis transmembrane conductance regulator (Homo sapiens, UniProt P13569); assay: Inhibition of wild type human CFTR chloride conductance expressed in forskolin-stimulated rat FRT cells at 100 nM by short-circuit current analysis in presence of transepithelial chloride gradient; format: cell-based
Method in brief: (§1)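 FRT epithelial cells expressing human wild-type CFTR, basolateral membrane permeabilized with amphotericin B, transepithelial chloride gradient applied. CFTR chloride conductance activated with 10 μM forskolin; inhibition read as the reduction in short-circuit current.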
Target sequence in this assay (P13569 whole entry, looked up): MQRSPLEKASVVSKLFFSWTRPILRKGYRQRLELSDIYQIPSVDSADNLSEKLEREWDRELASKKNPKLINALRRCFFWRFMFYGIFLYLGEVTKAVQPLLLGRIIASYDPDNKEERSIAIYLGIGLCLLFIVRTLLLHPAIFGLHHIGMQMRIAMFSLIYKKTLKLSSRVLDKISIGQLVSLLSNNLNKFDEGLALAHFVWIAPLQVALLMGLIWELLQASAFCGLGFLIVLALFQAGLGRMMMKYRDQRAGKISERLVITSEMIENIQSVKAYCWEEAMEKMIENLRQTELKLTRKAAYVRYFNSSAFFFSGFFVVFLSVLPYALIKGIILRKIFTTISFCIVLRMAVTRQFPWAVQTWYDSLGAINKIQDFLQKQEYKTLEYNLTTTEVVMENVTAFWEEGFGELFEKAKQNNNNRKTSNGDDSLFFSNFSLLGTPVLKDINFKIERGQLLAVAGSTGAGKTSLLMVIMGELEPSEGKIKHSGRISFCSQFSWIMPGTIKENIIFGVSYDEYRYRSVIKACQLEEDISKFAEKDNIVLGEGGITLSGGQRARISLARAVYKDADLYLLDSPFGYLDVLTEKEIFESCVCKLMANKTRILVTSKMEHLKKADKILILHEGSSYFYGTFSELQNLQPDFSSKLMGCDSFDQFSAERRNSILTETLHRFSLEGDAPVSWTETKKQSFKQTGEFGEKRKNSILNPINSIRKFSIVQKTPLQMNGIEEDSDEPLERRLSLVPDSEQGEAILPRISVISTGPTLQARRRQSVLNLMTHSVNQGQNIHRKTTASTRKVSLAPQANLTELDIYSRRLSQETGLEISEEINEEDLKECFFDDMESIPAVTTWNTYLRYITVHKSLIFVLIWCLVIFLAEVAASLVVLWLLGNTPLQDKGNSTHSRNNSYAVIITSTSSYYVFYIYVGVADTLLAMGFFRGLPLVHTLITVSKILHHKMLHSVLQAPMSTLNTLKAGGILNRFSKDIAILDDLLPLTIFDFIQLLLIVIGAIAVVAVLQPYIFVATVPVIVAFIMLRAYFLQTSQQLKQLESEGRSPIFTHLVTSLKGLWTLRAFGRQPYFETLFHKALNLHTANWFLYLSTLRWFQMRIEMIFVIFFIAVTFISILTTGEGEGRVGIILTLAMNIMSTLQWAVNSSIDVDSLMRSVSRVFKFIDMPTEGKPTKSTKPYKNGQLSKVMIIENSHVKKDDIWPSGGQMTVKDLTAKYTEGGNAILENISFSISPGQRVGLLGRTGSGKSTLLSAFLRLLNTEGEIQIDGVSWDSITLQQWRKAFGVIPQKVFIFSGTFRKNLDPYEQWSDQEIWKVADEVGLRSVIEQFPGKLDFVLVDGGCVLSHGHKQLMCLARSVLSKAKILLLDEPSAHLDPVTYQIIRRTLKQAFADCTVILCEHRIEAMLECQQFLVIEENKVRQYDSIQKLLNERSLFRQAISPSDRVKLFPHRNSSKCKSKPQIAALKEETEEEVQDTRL

[3] = Drug metabolism in rat liver microsomes at 5 uM measured over 4 hrs by LC/MS analysis in presence of NADPH; format: ADME, Microsome; conditions: read-out: Drug metabolism
[4] = molecular target: T1, Cystic fibrosis transmembrane conductance regulator; assay: Inhibition of wild type human CFTR chloride conductance expressed in forskolin-stimulated rat FRT cells by short-circuit current analysis in presence of transepithelial chloride gradient; format: cell-based; method in brief: as §1
Serum [5] = assay: Metabolic stability in mouse serum assessed as formation of (S)-BPO-27 at 5 mg measured at 4 hrs by hydrogen-deuterium exchange assay; format: ADME, cell-free
[6] = Half life in CD1 mouse at 10 mg/kg, ip administered as bolus dose; format: ADME, organism-based; set-up: dose 10 mg/kg, route intraperitoneal; conditions: in vivo
Method in brief: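 Single bolus i.p. dose of 10 mg/kg in mice, given in 5% DMSO, 2.5% Tween-80 and 2.5% PEG400 in water. Blood sampled at set times; serum compound measured by LC/MS ion chromatograms (m/z 548 [M+H]+) against a calibration of known amounts spiked into blood (linear, sensitivity better than 500 nM). Mean ± S.E., n = 3; t1/2 from the decay of the parent compound.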

[7] = Drug uptake in CD1 mouse kidney at 10 mg/kg, ip administered as bolus dose measured at 4 hrs by LC-MS analysis; format: ADME, organism-based; set-up: dose 10 mg/kg, route intraperitoneal; conditions: read-out: Drug uptake
Method in brief: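 Mice received a single bolus intraperitoneal dose of 10 mg/kg in 5% DMSO, 2.5% Tween-80 and 2.5% PEG400 in water. Kidney homogenate was taken at 4 h and the compound measured by LC/MS (3 mice).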

Compound: CC(C)N.Cn1c(=O)c2c(-c3ccccc3)n3c(c2n(C)c1=O)[C@@H](c1ccc(Br)o1)Oc1ccc(C(=O)O)cc1-3 [listing 1 of 2 here]
Stability (Serum [1]): Stable

Compound: CCOC(=O)c1ccc2c(c1)-n1c(-c3ccccc3)c3c(=O)n(C)c(=O)n(C)c3c1[C@@H](c1ccc(Br)o1)O2
inhibition [2]: inactive

Compound: CC(C)N.Cn1c(=O)c2c(-c3ccccc3)n3c(c2n(C)c1=O)[C@H](c1ccc(Br)o1)Oc1ccc(C(=O)O)cc1-3 [listing 1 of 2 here]
IC50 [4]: 4 nM

The remaining lines, values ahead:

metabolised at 4 h, 5 µM [3]: < 5%
Compound: Cn1c(=O)c2c(-c3ccccc3)n3c(c2n(C)c1=O)[C@@H](c1ccc(Br)o1)Oc1ccc(C(=O)O)cc1-3

inhibition [2]: inactive
Compound: CC(C)N.Cn1c(=O)c2c(-c3ccccc3)n3c(c2n(C)c1=O)[C@@H](c1ccc(Br)o1)Oc1ccc(C(=O)O)cc1-3 [listing 2 of 2 here]

inhibition [4]: Dose-dependent effect
inhibition [2]: Active
Compound: CC(C)N.Cn1c(=O)c2c(-c3ccccc3)n3c(c2n(C)c1=O)[C@H](c1ccc(Br)o1)Oc1ccc(C(=O)O)cc1-3 [listing 2 of 2 here]

Stability (Serum [5]): Stable
half-life [6]: 1.6 h
concentration at 4 h [7]: 600 nM
metabolised at 4 h, 5 µM [3]: < 5%
Compound: Cn1c(=O)c2c(-c3ccccc3)n3c(c2n(C)c1=O)[C@H](c1ccc(Br)o1)Oc1ccc(C(=O)O)cc1-3
